Assay results published in ChEMBL document CHEMBL3244155, “Inhibitory analogues of the luteinizing hormone-releasing hormone having D-aromatic residues in positions 2 and 6 and variation in position 3” (1978).
Calls of active or inactive are those of the source. The calls are words filed in the database; no cut-off is given here. Non-standard residues stand in square brackets, D forms with d. Residues, ends and D or L forms follow the SMILES beside them. pGlu = O=C1CC[C@@H](C(=O)O)N1

How the values were obtained:
[1] = biological target: T1, Gonadotropin-releasing hormone receptor (Rattus norvegicus) (UniProt P30969); assay: Antagonist activity at LH-RH receptor in Sprague-Dawley rat pituitary gland assessed as change in LHRH-stimulated LH release at 0.1 ug/ml preincubated for 4 hrs followed by LH-RH addition at 5th and 6th hr 5 mins post compound addition and measured for 6 hrs by RIA
T1 sequence (whole entry): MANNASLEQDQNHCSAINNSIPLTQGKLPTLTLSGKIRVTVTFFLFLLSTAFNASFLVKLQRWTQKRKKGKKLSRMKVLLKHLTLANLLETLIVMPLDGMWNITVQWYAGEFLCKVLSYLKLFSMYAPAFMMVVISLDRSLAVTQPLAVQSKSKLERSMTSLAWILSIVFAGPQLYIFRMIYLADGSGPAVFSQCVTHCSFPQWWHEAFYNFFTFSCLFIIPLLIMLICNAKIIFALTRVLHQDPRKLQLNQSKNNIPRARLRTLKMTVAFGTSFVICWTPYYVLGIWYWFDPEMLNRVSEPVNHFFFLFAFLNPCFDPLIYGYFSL
In short: (§1)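 Pituitaries from 20-day-old female Sprague-Dawley rats, two per 1 mL lactated Ringer's, shaken 6 h at 37 °C with medium changed each hour. Analogue added at hours 3–6. LH-RH 0.6 ng/mL medium added 5 min after peptide at hours 5 and 6. LH and FSH measured by RIA against rat standards. Change in ng/mL with SEM and p values.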

[2] = biological target: T1, Gonadotropin-releasing hormone receptor (Rattus norvegicus); assay: Antagonist activity at LH-RH receptor in Sprague-Dawley rat pituitary gland assessed as change in LHRH-stimulated LH release at 1 ug/ml preincubated for 4 hrs followed by LH-RH addition at 5th and 6th hr 5 mins post compound addition and measured for 6 hrs by RIA; in short: as §1
[3] = biological target: T1, Gonadotropin-releasing hormone receptor (Rattus norvegicus); assay: Antagonist activity at LH-RH receptor in Sprague-Dawley rat pituitary gland assessed as change in LHRH-stimulated LH release at 100 ug/ml preincubated for 4 hrs followed by LH-RH addition at 5th and 6th hr 5 mins post compound addition and measured for 6 hrs by RIA; in short: as §1
[4] = biological target: T1, Gonadotropin-releasing hormone receptor (Rattus norvegicus); assay: Agonist activity at LH-RH receptor in Sprague-Dawley rat pituitary gland assessed as change in LH release at 100 ug/ml measured for 6 hrs by RIA
In short: (§2)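 Two pituitaries from 20-day-old female Sprague-Dawley rats incubated 6 h at 37 °C in 1 mL lactated Ringer's with shaking. Medium removed hourly and replaced. Analogue alone added at hours 3–6. LH and FSH measured by RIA, expressed as ng/mL of medium against LH-LER-1240-2 and NIAMDD rat FSH RP-1 standards. Change reported with SEM.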

[5] = biological target: T1, Gonadotropin-releasing hormone receptor (Rattus norvegicus); assay: Antagonist activity at LH-RH receptor in Sprague-Dawley rat pituitary gland assessed as change in LHRH-stimulated FSH release at 0.1 ug/ml preincubated for 4 hrs followed by LH-RH addition at 5th and 6th hr 5 mins post compound addition and measured for 6 hrs by RIA; in short: as §1
[6] = biological target: T1, Gonadotropin-releasing hormone receptor (Rattus norvegicus); assay: Antagonist activity at LH-RH receptor in Sprague-Dawley rat pituitary gland assessed as change in LHRH-stimulated FSH release at 1 ug/ml preincubated for 4 hrs followed by LH-RH addition at 5th and 6th hr 5 mins post compound addition and measured for 6 hrs by RIA; in short: as §1
[7] = biological target: T1, Gonadotropin-releasing hormone receptor (Rattus norvegicus); assay: Antagonist activity at LH-RH receptor in Sprague-Dawley rat pituitary gland assessed as change in LHRH-stimulated FSH release at 100 ug/ml preincubated for 4 hrs followed by LH-RH addition at 5th and 6th hr 5 mins post compound addition and measured for 6 hrs by RIA; in short: as §1
[8] = biological target: T1, Gonadotropin-releasing hormone receptor (Rattus norvegicus); assay: Agonist activity at LH-RH receptor in Sprague-Dawley rat pituitary gland assessed as change in FSH release at 100 ug/ml measured for 6 hrs by RIA; in short: as §2
Rattus norvegicus [9] = assay: Antiovulatory activity in rat assessed as inhibition of ovulation at 750 ug, sc relative to vehicle-treated control; assay type: functional
In short: (§3)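 Rats with 4-day cycles given one sc injection of analogue in corn oil on proestrus, between 12 and 12:30 p.m. Controls received 0.3 mL corn oil. Ova shed were counted on estrus. Percent of rats with ovulation inhibited was recorded, with ova per ovulating rat ± SEM.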

Rattus norvegicus [10] = assay: Antiovulatory activity in rat assessed as inhibition of ovulation at 1500 ug, sc relative to vehicle-treated control; assay type: functional; in short: as §3
[11] = biological target: T1, Gonadotropin-releasing hormone receptor (Rattus norvegicus); assay: Antagonist activity at LH-RH receptor in Sprague-Dawley rat pituitary gland assessed as change in LHRH-stimulated LH release at 10 ug/ml preincubated for 4 hrs followed by LH-RH addition at 5th and 6th hr 5 mins post compound addition and measured for 6 hrs by RIA; in short: as §1
[12] = biological target: T1, Gonadotropin-releasing hormone receptor (Rattus norvegicus); assay: Antagonist activity at LH-RH receptor in Sprague-Dawley rat pituitary gland assessed as change in LHRH-stimulated FSH release at 10 ug/ml preincubated for 4 hrs followed by LH-RH addition at 5th and 6th hr 5 mins post compound addition and measured for 6 hrs by RIA; in short: as §1
Rattus norvegicus [13] = assay: Antiovulatory activity in rat assessed as inhibition of ovulation at 375 ug, sc relative to vehicle-treated control; assay type: functional; in short: as §3

SMILES | Activity [1] | Activity [2] | Activity [3] | Activity [4] | Activity [5] | Activity [6] | Activity [7] | Activity [8] | Activity [11] | Activity [12] | inhibition (INH) (Rattus norvegicus [9]) | inhibition (INH) (Rattus norvegicus [10]) | inhibition (INH) (Rattus norvegicus [13])
CC(C)C[C@H](NC(=O)[C@@H](Cc1c[nH]c2ccccc12)NC(=O)[C@H](Cc1ccc(O)cc1)NC(=O)[C@H](CO)NC(=O)[C@@H](NC(=O)[C@@H](Cc1ccccc1)NC(=O)[C@@H]1CCC(=O)N1)C(C)C)C(=O)N[C@@H](CCCNC(=N)N)C(=O)N1CCC[C@H]1C(=O)NCC(N)=O | 44 ng/mL | -32 ng/mL | 7 ng/mL | inactive | 3010 ng/mL | -1140 ng/mL | 110 ng/mL | inactive | – | – | 16% | 60% | –
CC(C)C[C@H](NC(=O)[C@@H](Cc1ccccc1)NC(=O)[C@H](Cc1ccc(O)cc1)NC(=O)[C@H](CO)NC(=O)[C@@H](NC(=O)[C@@H](Cc1ccccc1)NC(=O)[C@@H]1CCC(=O)N1)[C@@H](C)O)C(=O)N[C@@H](CCCNC(=N)N)C(=O)N1CCC[C@H]1C(=O)NCC(N)=O | 159 ng/mL | 97 ng/mL | 16 ng/mL | inactive | 5470 ng/mL | 2450 ng/mL | 379 ng/mL | inactive | 18 ng/mL | 751 ng/mL | 0% | – | –
CC(C)C[C@H](NC(=O)[C@@H](Cc1ccccc1)NC(=O)[C@H](Cc1ccc(O)cc1)NC(=O)[C@H](CO)NC(=O)[C@H](CCCNC(=N)N)NC(=O)[C@@H](Cc1ccccc1)NC(=O)[C@@H]1CCC(=O)N1)C(=O)N[C@@H](CCCNC(=N)N)C(=O)N1CCC[C@H]1C(=O)NCC(N)=O | 276 ng/mL | 51 ng/mL | 18 ng/mL | inactive | 5390 ng/mL | 1390 ng/mL | -133 ng/mL | inactive | 34 ng/mL | 380 ng/mL | 40% | – | –
CC(C)C[C@H](NC(=O)[C@@H](Cc1c[nH]c2ccccc12)NC(=O)[C@H](Cc1ccc(O)cc1)NC(=O)[C@H](CO)NC(=O)[C@@H](Cc1ccccc1)NC(=O)[C@@H](Cc1ccccc1)NC(=O)[C@@H]1CCC(=O)N1)C(=O)N[C@@H](CCCNC(=N)N)C(=O)N1CCC[C@H]1C(=O)NCC(N)=O | 97 ng/mL | 39 ng/mL | 10 ng/mL | inactive | 2120 ng/mL | 70 ng/mL | -814 ng/mL | inactive | – | – | 40% | – | –
CC(C)C[C@H](NC(=O)[C@@H](Cc1ccccc1)NC(=O)[C@H](Cc1ccc(O)cc1)NC(=O)[C@H](CO)NC(=O)[C@@H]1CCCN1C(=O)[C@@H](Cc1ccccc1)NC(=O)[C@@H]1CCC(=O)N1)C(=O)N[C@@H](CCCNC(=N)N)C(=O)N1CCC[C@H]1C(=O)NCC(N)=O ([pGlu][dF]PSY[dF]LRPG-NH2) | 46 ng/mL | 17 ng/mL | 12 ng/mL | inactive | 1380 ng/mL | 280 ng/mL | 179 ng/mL | inactive | – | – | 100% | – | 20%

Second part, led by results:

Activity [1] | Activity [2] | Activity [3] | Activity [4] | Activity [5] | Activity [6] | Activity [7] | Activity [8] | Activity [11] | Activity [12] | SMILES | inhibition (INH) (Rattus norvegicus [9]) | inhibition (INH) (Rattus norvegicus [10]) | inhibition (INH) (Rattus norvegicus [13])
143 ng/mL | 21 ng/mL | 68 ng/mL | inactive | 2310 ng/mL | -348 ng/mL | 645 ng/mL | inactive | – | – | CC[C@H](C)[C@H](NC(=O)[C@@H](Cc1ccccc1)NC(=O)[C@@H]1CCC(=O)N1)C(=O)N[C@@H](CO)C(=O)N[C@@H](Cc1ccc(O)cc1)C(=O)N[C@H](Cc1c[nH]c2ccccc12)C(=O)N[C@@H](CC(C)C)C(=O)N[C@@H](CCCNC(=N)N)C(=O)N1CCC[C@H]1C(=O)NCC(N)=O | 0% | – | –
77 ng/mL | 52 ng/mL | 10 ng/mL | inactive | 3270 ng/mL | -291 ng/mL | -672 ng/mL | inactive | – | – | CSCC[C@H](NC(=O)[C@@H](Cc1ccccc1)NC(=O)[C@@H]1CCC(=O)N1)C(=O)N[C@@H](CO)C(=O)N[C@@H](Cc1ccc(O)cc1)C(=O)N[C@H](Cc1c[nH]c2ccccc12)C(=O)N[C@@H](CC(C)C)C(=O)N[C@@H](CCCNC(=N)N)C(=O)N1CCC[C@H]1C(=O)NCC(N)=O | 20% | – | –
339 ng/mL | 127 ng/mL | 13 ng/mL | inactive | 4590 ng/mL | 3450 ng/mL | 321 ng/mL | inactive | 22 ng/mL | 518 ng/mL | CC(C)C[C@H](NC(=O)[C@@H](Cc1ccccc1)NC(=O)[C@H](Cc1ccc(O)cc1)NC(=O)[C@H](CO)NC(=O)CN(C)C(=O)[C@@H](Cc1ccccc1)NC(=O)[C@@H]1CCC(=O)N1)C(=O)N[C@@H](CCCNC(=N)N)C(=O)N1CCC[C@H]1C(=O)NCC(N)=O | 50% | – | –
